ChEMBL document CHEMBL4414568, “Development of Novel Irreversible Pyruvate Kinase M2 Inhibitors” (J Med Chem, 2019)
The source made the active and inactive calls. No cut-off for these calls is given here.

Legend:
Pyruvate kinase PKM [1] = biological target: T1, Pyruvate kinase PKM (Homo sapiens, UniProt P14618); experiment: Inhibition of PKM2 in human PC9 cells assessed as reduction in STAT3 phosphorylation incubated for 24 hrs by Western blot analysis; type: cell-based
Method in brief: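 PC-9 cells seeded at 5 × 10^5 cells/mL; after 24 h given 0–1 µM compound or DMSO for 24 h. Lysates run on 10% SDS-PAGE, transferred to nitrocellulose, probed for PKM2, EGFR, p-STAT3, STAT3, p-β-catenin, β-catenin and β-actin with HRP secondaries, ECL detection.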
Target sequence in this assay (P14618 2-531 limits assumed): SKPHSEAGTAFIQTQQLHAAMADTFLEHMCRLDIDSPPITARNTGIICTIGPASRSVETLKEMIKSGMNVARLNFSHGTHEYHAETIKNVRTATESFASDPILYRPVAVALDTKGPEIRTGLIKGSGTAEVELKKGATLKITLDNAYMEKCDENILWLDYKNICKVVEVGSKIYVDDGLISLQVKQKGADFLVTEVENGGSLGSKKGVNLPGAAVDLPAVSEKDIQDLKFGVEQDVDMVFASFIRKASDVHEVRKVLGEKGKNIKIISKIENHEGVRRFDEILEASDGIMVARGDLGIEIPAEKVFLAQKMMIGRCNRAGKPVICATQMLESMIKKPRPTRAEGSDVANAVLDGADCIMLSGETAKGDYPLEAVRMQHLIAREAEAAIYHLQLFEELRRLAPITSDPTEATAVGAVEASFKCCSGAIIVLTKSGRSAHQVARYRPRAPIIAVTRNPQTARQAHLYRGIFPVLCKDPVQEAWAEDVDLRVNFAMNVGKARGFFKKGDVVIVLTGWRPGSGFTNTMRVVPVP

[2] = biological target: T2, Phosphoglycerate kinase 1 (Homo sapiens) (UniProt P00558); experiment: Binding affinity to PGK1 in human PC9 cells incubated for 1 hr by ABPP-SILAC assay; type: cell-based
T2 sequence (whole entry): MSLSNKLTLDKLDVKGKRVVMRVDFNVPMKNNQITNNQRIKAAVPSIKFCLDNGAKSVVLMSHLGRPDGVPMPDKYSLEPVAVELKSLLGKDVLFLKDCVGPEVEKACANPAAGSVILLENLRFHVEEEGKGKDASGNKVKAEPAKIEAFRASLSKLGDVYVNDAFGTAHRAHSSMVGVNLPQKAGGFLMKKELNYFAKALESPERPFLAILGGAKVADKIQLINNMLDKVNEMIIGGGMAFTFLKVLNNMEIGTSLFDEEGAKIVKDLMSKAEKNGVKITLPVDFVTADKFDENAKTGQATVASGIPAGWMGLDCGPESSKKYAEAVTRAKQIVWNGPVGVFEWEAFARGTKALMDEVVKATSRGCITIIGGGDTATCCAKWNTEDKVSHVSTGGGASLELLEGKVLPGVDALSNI
Method in brief: (§1)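 PC-9 cells passaged at least six times in SILAC DMEM with 10% dialyzed FBS plus 100 µg/mL light or 13C/15N-labeled Arg/Lys. Heavy cells got ABPP probe (1 µM) and light cells DMSO, 1 h at 37 °C. Cells mixed 1:1, sonicated, spun at 100,000g, protein normalized to 1 mg/mL. Click biotin-azide, streptavidin bead pulldown 16 h at 4 °C, SDS-PAGE, on-bead trypsin digestion, LC-MS/MS.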

Pyruvate kinase PKM [3] = biological target: T1, Pyruvate kinase PKM; experiment: Binding affinity to PKM2 in human PC9 cells incubated for 1 hr by ABPP-SILAC assay; type: cell-based; method in brief: as §1
Target sequence in this assay (P14618 2-531 limits assumed): as the sequence (P14618 2-531 limits assumed) above

Pyruvate kinase PKM [4] = biological target: T1, Pyruvate kinase PKM; experiment: Inhibition of recombinant human N-terminal His-tagged PKM1 expressed in Escherichia coli at 0.125 to 0.5 uM using PEP as substrate incubated for 20 mins by OxiRed probe-based colorimetric analysis
Method in brief: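 Recombinant PKM1 or PKM2 incubated with compound at room temperature for 20 min. Remaining activity measured by the same colorimetric kit: PEP + […], PK then pyruvate oxidase, H2O2 read-out. n = 3.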
Target sequence in this assay (P14618 whole entry): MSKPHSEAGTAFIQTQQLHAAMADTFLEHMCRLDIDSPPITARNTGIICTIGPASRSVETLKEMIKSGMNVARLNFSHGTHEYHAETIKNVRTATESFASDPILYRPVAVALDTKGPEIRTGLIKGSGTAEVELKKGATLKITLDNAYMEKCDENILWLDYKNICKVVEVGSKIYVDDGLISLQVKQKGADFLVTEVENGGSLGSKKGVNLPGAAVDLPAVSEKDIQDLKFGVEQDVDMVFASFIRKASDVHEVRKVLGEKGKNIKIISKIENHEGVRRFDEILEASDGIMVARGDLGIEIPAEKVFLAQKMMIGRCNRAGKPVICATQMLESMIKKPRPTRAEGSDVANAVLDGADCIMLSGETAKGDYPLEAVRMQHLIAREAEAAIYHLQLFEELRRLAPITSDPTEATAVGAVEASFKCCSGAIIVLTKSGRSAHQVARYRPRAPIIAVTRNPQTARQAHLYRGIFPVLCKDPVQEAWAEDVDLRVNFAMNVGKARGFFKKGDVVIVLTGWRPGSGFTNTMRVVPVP

PC-9 = experiment: Induction of ROS production in human PC9 cells at 0.25 and 0.5 uM incubated for 6 hrs by H2DCFDA dye-based fluorescence assay; type: functional, cell-based
Method in brief: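 PC-9 cells at 2 × 10^4 per well, after 24 h treated with compound or DMSO for 6 h. Cells washed, given 1X ROS label in assay buffer for 45 min at 37 °C in the dark, fluorescence read at Ex/Em 495/529 nm as an end point. n = 3.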

NCI-H157 = experiment: Antiproliferative activity against human NCI-H157 cells assessed as reduction in cell viability incubated for 24 hrs by MTT assay; type: functional, cell-based; settings: NCI-H157, 24 h
Method in brief: (§2)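 Cells seeded at 3,500 per well in 10% FBS and left overnight, then exposed to test agent or vehicle in 5% FBS for 24 h. MTT added for 1 h, then medium swapped for DMSO and absorbance read at 560 nm. Viability given as percent of vehicle-treated control. Run in triplicate.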

[5] = biological target: T3, Phosphoenolpyruvate carboxykinase [GTP], mitochondrial (Homo sapiens) (UniProt Q16822); experiment: Binding affinity to PCKGM in human PC9 cells incubated for 1 hr by ABPP-SILAC assay; type: cell-based; method in brief: as §1
T3 sequence (whole entry): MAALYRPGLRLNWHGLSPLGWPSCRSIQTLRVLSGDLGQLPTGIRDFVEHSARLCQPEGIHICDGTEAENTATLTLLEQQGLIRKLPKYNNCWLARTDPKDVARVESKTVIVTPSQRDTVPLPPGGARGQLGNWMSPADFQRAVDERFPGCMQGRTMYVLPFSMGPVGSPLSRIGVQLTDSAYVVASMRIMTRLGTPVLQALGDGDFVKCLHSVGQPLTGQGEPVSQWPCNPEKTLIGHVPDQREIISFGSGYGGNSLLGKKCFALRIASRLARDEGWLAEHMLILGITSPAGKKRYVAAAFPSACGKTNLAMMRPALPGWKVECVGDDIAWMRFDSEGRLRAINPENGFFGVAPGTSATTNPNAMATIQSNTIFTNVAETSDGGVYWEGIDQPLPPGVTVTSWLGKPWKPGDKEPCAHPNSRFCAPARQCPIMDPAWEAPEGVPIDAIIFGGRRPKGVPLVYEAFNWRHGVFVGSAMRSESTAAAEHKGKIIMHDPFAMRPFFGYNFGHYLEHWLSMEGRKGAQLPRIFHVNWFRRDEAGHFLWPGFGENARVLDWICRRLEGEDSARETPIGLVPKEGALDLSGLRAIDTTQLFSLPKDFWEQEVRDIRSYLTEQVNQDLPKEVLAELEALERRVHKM

NCI-H1650 = experiment: Antiproliferative activity against human NCI-H1650 cells harboring EGFR mutant assessed as reduction in cell viability incubated for 24 hrs by MTT assay; type: functional, cell-based; settings: NCI-H1650, 24 h; method in brief: as §2

- inhibition (Pyruvate kinase PKM [1]): Dose-dependent effect
- Activity [2]: Active
- Activity (Pyruvate kinase PKM [3]): Active
- inhibition (INH) (Pyruvate kinase PKM [4]): Not Active
- IC50 (NCI-H157): > 2000 nM
- Activity [5]: Active
- IC50 (NCI-H1650): 200 nM
Compound: C#CC(=O)Nc1ccc(-n2nc(CCC(=O)NC)cc2-c2ccc(-c3ccc(C(F)(F)F)cc3)cc2)cc1
- Activity (PC-9): inactive
